# According to PubChem BioAssay AID775 (SRMLSC, 2007):
# The whole screen tested about 130,000 compounds, of which about 900 (0.69%) were called active. Shown is part of a subset that was picked to be rich in actives. Unmarked numbers belong to inactive results.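 The calls were made as follows: active = inhibition above a set limit, placed 3 SD over the median of all compounds (cut at about 26% in these data); inactive = the rest.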
# Experiment: compounds extending yeast replicative lifespan, primary screen, S. cerevisiae, OD615 (AID 775);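 also: 0% = nicotinamide-treated wells and 100% = cells grown without nicotinamide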
# Details: S. cerevisiae growth with nicotinamide, at 10 µM, stronger effect = higher value, deaD strain in restrictive glucose medium
# Outline: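 Assay system: DeaD-strain S. cerevisiae. Medium: CSMM-D glucose medium, restrictive. Reagent: nicotinamide, 1.5 mM, co-present with compound. Compound: 10 µM single point, 0.25% DMSO. Schedule: culture preincubation 4 h, compound exposure 48 h, both 30 °C. Detection: absorbance at 615 nm.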
row,Compound,inhibition of the nicotinamide effect
1,COc1cc(C(=O)NNC(=O)c2ccc(S(=O)(=O)N3CCCCC3)cc2)cc(OC)c1OC,-0.56%
2,CCn1nc(C(=O)OCC(=O)N2c3ccccc3CC2C)c2ccccc2c1=O (configuration not stated),-14.7%
3,CCN1CCN(C(c2cccnc2)c2cc(Cl)c3cccnc3c2O)CC1 (configuration not stated),30.4% (active)
4,O=C(c1cccc(S(=O)(=O)N2CCOCC2)c1)N1CCOCC1,4.86%
5,CCCc1cc(=O)[nH]c(SCc2cc(=O)oc3c(C)c(C)ccc23)n1,4.9%
6,Cc1cccc(NC(=O)/C=C/c2ccc3c(c2)OCO3)n1,-5.25%
7,COC(=O)c1cn(C)c2ccc(S(=O)(=O)N3CC(C)CC(C)C3)cc2c1=O (configuration not stated),-19.7%
8,O=C(CN1C2=NCCN2c2ccccc21)c1cccs1,0.42%
9,Cc1ccc(SCCC(=O)NC(C(C)C)C(C)C)cc1,1.38%
10,Cc1c(NC(=S)NCc2ccc(F)cc2)cccc1[N+](=O)[O-],0.2%
11,CCCCN(C)c1ccc([N+](=O)[O-])cc1,0.62%
12,Cc1[nH]c2ccccc2c1/C=N\NC(=O)Cn1nnc(-c2ccccc2)n1,1.83%
13,O=C(Nc1cc(C(F)(F)F)ccc1Cl)C(=O)N1CCCCC1,-4.64%
14,O=C(Cc1ccccc1)NNC1CC(=O)N(c2ccc(Br)cc2)C1=O (configuration not stated),-4.42%
15,O=C(CSc1ccccn1)Nc1nc2c(ccc3ccccc32)s1,-4.27%
16,CC(Sc1nc(-c2ccccc2)cc(C(F)(F)F)n1)C(=O)Nc1ccc2c(c1)OCO2 (configuration not stated),-1.2%
17,Cc1cc(C(=O)N/N=C/c2cc([N+](=O)[O-])cc(C)c2O)n[nH]1,-1.48%
18,O=C(Nc1ccc2ccccc2c1)/C(=C\c1ccc2c(c1)OCO2)NC(=O)c1ccco1,2.64%
19,CNC(=O)/C(C#N)=C/c1c(F)cccc1Cl,43.1% (active)
20,COC(=O)c1ccc(/C=N\n2c(C)nnc2C)cc1,27.3% (active)
21,COc1ccc(C(CC(=O)Nc2ccc(C)cc2)NC(=O)C(F)(F)F)cc1 (configuration not stated),-0.39%
22,Cc1nc2c(C(=O)NCc3cccs3)cnn2c(C)c1Cc1ccc(F)cc1,7.32%
23,Cc1cccc(CC(=O)N2CCN=C2SCc2ccc([N+](=O)[O-])cc2)c1,-1.98%
24,NC(=S)N/N=C/c1coc2cc(Cl)ccc2c1=O,38.1% (active)
25,Cc1cc(NS(=O)(=O)c2ccc(NC(=S)NC(=O)c3ccc(F)cc3Cl)cc2)no1,-5.54%

row,Compound,inhibition of the nicotinamide effect
1,CCC(NC(=O)c1ccccc1NC(=O)c1ccccc1)C(=O)NNC(=O)CSc1nc2ccccc2o1 (configuration not stated),-3.91%
2,O=C1CCCC(O)=C1N=Nc1ccc2ncsc2c1,-3.17%
3,O=C(Cc1coc2ccc3ccccc3c12)NCc1cccs1,-1.99%
4,O=C(Cc1ccccc1)NCc1ccc(F)cc1,-0.44%
5,Cn1c(=O)c(Sc2ccc(Cl)cc2)c(O)c2ccccc21,29.7% (active)
6,COc1ccc(C2=NOC(COC(=O)c3ccc4ccccc4n3)C2)cc1 (configuration not stated),-3.92%
7,Cc1ccc2nc(-c3cccnc3)c(NC3CCCC3)n2c1,-2.42%
8,COCC(C)N=CC1=C(O)CC(C)(C)CC1=O (configuration not stated),-1.64%
9,C/C(=N\c1nc2ccccc2n1C)c1cc(Cl)ccc1O,-13.3%
10,CC1CC(C)CN(S(=O)(=O)c2cccc(C(=O)N3C(=O)c4cccc(N)c4C3=O)c2)C1 (configuration not stated),86.5% (active)
11,CNC(=S)N1CCN(c2ccccn2)CC1,1.57%
12,O=S(=O)(ON(c1ccccc1)S(=O)(=O)c1ccccc1)c1ccccc1,43.7% (active)
13,O=C(CCCO)N/N=C/c1cc(Br)ccc1O,25%
14,O=C(Oc1ccc([N+](=O)[O-])cc1)c1ccc2ccccc2n1,75.9% (active)
15,Cc1ccc(C(=O)OCc2nc(N)nc(Nc3ccccc3C)n2)cc1,-3.73%
16,CCCCCOc1ccc(/C=C/C(=O)NCCc2nc3ccccc3[nH]2)cc1OC,3.92%
17,COC(=O)C1=CN(C)C=C(C(=O)OC)C1c1ccc(Cl)cc1Cl,-5.36%
18,Cc1ccccc1NC(=O)c1ccccc1,43.2% (active)
19,CSCc1ccc(C(=O)Nc2cc(C)cc(C)c2)cc1,1.95%
20,Cc1ccc(C(=O)OC2=CC(=O)CC(C)(C)C2)cc1,72.5% (active)
21,Cc1cccc(N2CCN(C(=O)c3cccc(S(=O)(=O)N4CCc5ccccc5C4)c3)CC2C)c1 (configuration not stated),9.33%
22,O=C(Cc1cccc2ccccc12)NCCC1=CCCCC1,10.1%
23,O=C(NCC1CCCO1)c1ccc2ccccc2n1 (configuration not stated),-8.01%
24,CC1CN(S(=O)(=O)c2ccc(C(=O)Nc3sccc3C(N)=O)cc2)CC(C)O1 (configuration not stated),0.65%
25,Cc1ccc(OCCOCCOc2ccc(Br)cc2/C=N\NC(=O)c2ccncc2)cc1,-1.41%

row,Compound,inhibition of the nicotinamide effect
1,COC(=O)c1ccc(C(=O)OC)c(NC(=S)N2CCN(c3ccc(F)cc3)CC2)c1,-4.39%
2,Cc1nnc(NC(=O)/C=C/c2ccco2)s1,-3.6%
3,COc1ccc(NC(=O)COC(=O)c2ccc(NS(=O)(=O)/C=C/c3ccccc3)cc2)cc1,3.99%
4,O=C(/C=C\NCC(=O)c1ccccc1)c1ccccc1,3.73%
5,Cc1ccc2c(CC(=O)NCc3cccs3)coc2c1,-1.73%
6,O=C(O)C1CC(=O)N(Cc2cccnc2)C1 (configuration not stated),-1.28%
7,Cc1cc(=O)[nH]c(SCC(N)=O)c1C#N,-13.6%
8,CC(CC(=O)N1CCN(c2ccccc2)CC1)c1ccccc1 (configuration not stated),-11.3%
9,Cc1c(NS(=O)(=O)c2ccc(NC3CCCC3)c([N+](=O)[O-])c2)c(=O)n(-c2ccccc2)n1C,-2.8%
10,S=C1Nc2cc(Cl)ccc2Sc2ccccc21,2.87%
11,Cc1cc(/C=C2/NC(=O)NC2=O)c(C)n1-c1cccnc1,-0.65%
12,O=C1Cc2ccccc2Sc2ccc(Cl)cc21,38.7% (active)
13,COCCn1c(=O)[nH]c(=O)c2cc(C(=O)c3cc(OC)ccc3O)cnc21,-5.05%
14,Cc1cccc(OP(=O)(Nc2c(C)n(C)n(-c3ccccc3)c2=O)Oc2cccc(C)c2)c1,0%
15,COc1ccc(/C=N/NC(=O)c2ccc(Cl)cc2)cc1COC(C)=O,-4.25%
16,COc1ccc(COC(=O)N/N=C(\C)CC(=O)Nc2ccc(Cl)cc2)cc1,-3.92%
17,Cc1nnc(-c2ccc(Oc3ccc(C)c(C)c3)c([N+](=O)[O-])c2)o1,-6.06%
18,CCOc1ccc2nc(C(=O)N3CCCC(C)C3)sc2c1 (configuration not stated),-4.7%
19,CC(C)C(C)(C#N)NC(=O)CSc1nc2scc(-c3ccccc3)c2c(=O)[nH]1 (configuration not stated),7.12%
20,Cc1ccccc1N/C(SCc1ccc(Cl)cc1)=C(/C#N)C(N)=O,1.27%
21,O=C(NC(=O)c1ccccc1)NC(=O)c1ccccc1,-15.8%
22,Cc1ccc(CC(=O)Nc2ccc(OC(F)F)c(Cl)c2)cc1C,0.1%
23,Cc1c(C2=CCN(S(=O)(=O)c3ccc(Cl)cc3)CC2)c2ccccc2n1C,2.05%
24,CCOC(=O)C(C)Sc1nnc(CSc2nc3nc(C)cc(C)n3n2)o1 (configuration not stated),-1.15%
25,O=C(N/N=C/c1ccccn1)C12CC3CC(CC(C3)C1)C2,3.48%

row,Compound,inhibition of the nicotinamide effect
1,CCOC(=O)c1c(NC(=O)C2(C)Cc3ccccc3C(=O)O2)sc2c1CCCC2 (configuration not stated),1.18%
2,COc1cc(NC(=S)NNC(=O)CC(C)C)c(OC)cc1Cl,0.62%
3,COc1ccc(-n2c(=S)[nH]c3sc4c(c3c2=O)CCc2ccccc2-4)cc1,8.03%
4,Cc1cc(C=O)c(C)n1-c1ccc(NC2CCCCC2)c([N+](=O)[O-])c1,-25.3%
5,C/C(=N/NC(=O)c1ccc(Br)o1)c1ccc(C)o1,-2.27%
6,CCN(CC)CCn1c(/N=C/c2cc(Br)ccc2O)nc2ccccc21,37.7% (active)
7,O=C(N/N=C/c1coc2ccccc2c1=O)c1cc2ccccc2o1,19.2%
8,CCCN1C(=O)C(Cc2nc3ccccc3c(=O)n2-c2ccccc2)c2cc(C)ccc21 (configuration not stated),38.7% (active)
9,O=C(/C=C/NCc1ccc(F)cc1)c1ccccc1,26.6% (active)
10,N#CCSc1nc2ccccc2c(=O)n1-c1ccccc1,-7.51%
11,Cc1noc(/C=C/c2ccco2)c1S(=O)(=O)N1CCC(C(=O)Nc2ccc(Cl)cn2)CC1,10.7%
12,COc1cc(OC)nc(S(C)(=O)=O)n1,2.39%
13,COc1ccc(CC(=O)Nc2ccc3c(c2)CCC3)cc1S(=O)(=O)N1CCOCC1,61% (active)
14,O=C(CS(=O)(=O)Cc1ccccc1)NCC1CCCO1 (configuration not stated),46.3% (active)
15,O=C(COC(=O)c1cc(=O)[nH]c2ccccc12)Nc1nc(-c2cccc(Br)c2)cs1,-0.45%
16,Oc1ccc(Cl)cc1/C=N/c1nc2ccccc2[nH]1,6.53%
17,CC(=O)c1c(O)cc2n(c1=O)-c1ccc(Cl)cc1C2(C)C,50.9% (active)
18,Cc1ccc(S(=O)(=O)N(CC(=O)Nc2cccc([N+](=O)[O-])c2)Cc2ccc(Cl)cc2)cc1,-5.04%
19,N#Cc1ccc(N2Cc3ccccc3/C2=N/C(=O)Nc2ccc(Cl)cc2)cc1,-2.85%
20,CC(C)CNC(=S)NC(=O)c1ccc(Cl)cc1,-5.06%
21,O=C(Nc1ccc2ccccc2c1)/C(=C/c1cccc(Br)c1)NC(=O)c1ccco1,-1.18%
22,CCOc1ccccc1/C=c1\sc2nc(-c3ccco3)nn2c1=O,21.5%
